Experimental data as given in PubChem BioAssay AID2648 (Johns Hopkins Ion Channel Center, 2010).
The whole screen tested about 310,000 compounds, of which about 1,100 (0.35%) were called active.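 Rule for the calls: active = fluorescence ratio B-score, a plate-corrected score, at least three library SD, with initial intensity B-score within 5 SD; inactive = the rest.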 Only a selection was taken, and actives are over-represented in it overall.

Molecular target: Potassium voltage-gated channel subfamily KQT member 1 (Homo sapiens) (UniProt P51787)
Sequence (P51787 whole entry, looked up): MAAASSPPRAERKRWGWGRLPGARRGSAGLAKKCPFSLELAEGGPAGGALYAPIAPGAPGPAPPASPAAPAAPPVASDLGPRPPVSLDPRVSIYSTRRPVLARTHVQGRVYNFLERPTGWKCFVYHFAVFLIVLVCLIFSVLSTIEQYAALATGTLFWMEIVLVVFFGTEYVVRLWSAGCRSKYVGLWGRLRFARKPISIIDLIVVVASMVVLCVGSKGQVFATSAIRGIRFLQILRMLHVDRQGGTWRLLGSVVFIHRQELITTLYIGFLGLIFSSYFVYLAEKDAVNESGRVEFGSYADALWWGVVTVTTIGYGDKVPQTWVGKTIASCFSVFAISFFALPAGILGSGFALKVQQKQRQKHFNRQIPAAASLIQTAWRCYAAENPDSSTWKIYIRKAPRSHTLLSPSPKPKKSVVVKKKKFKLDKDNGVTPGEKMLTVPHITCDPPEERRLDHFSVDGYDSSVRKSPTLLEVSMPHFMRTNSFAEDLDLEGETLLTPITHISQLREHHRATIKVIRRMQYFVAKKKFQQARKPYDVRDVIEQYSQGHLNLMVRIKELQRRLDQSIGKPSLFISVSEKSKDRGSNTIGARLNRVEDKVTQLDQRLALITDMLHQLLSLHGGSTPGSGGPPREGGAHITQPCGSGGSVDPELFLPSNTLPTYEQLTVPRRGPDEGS
Test: potentiators or activators of KCNQ1 channel, primary screen, cell-based, thallium flux, high-throughput (AID 2648)
Conditions: CHO-K1 KCNQ1, thallium flux FluxOR fluorescence, at 10 µM; stronger effect = higher value
Outline: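 Test system: CHO-K1 cells stably expressing KCNQ1 / Medium: assay buffer / Also added: depolarizing K+/Tl+ stimulus, K2SO4 and Tl2SO4 each 12.5 mM in 5x stock / Incubation: 90 min dye loading and 20 min compound exposure, both at room temperature / Signal: thallium influx via FluxOR fluorescence, kinetic imaging / Evaluation: B score of baseline-normalized fluorescence ratio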

B-score, inactive:
OC(CNCc1ccc(Cl)c(Cl)c1)c1ccccc1 (centres undefined)
CN(Cc1cccs1)C(=O)Cc1c[nH]c2ccccc12
N#CCc1ccc(OC(=O)c2cccnc2)cc1
CC1(C)C2CC[C@]3(C)C(CC=C4[C@@H]5C[C@@](C)(CO)CC[C@]5(C(=O)O)CC[C@]43C)[C@@]2(C)CC[C@@H]1O (some centres undefined)
CCO[C@H]1OC(C(=O)Nc2ccccc2)=C[C@@H](C2CC2)[C@@H]1CCCO
O=C(Nc1ccccc1)c1cc2ccccc2[nH]1
O=C(CSc1nncn1-c1cccnc1)N1CCOCC1
OC(CNC1CCCC1)COc1ccc(F)cc1 (centres undefined)
CC(C)(C)c1ccc(Cn2nnc3c(=O)[nH]c(C4CCCN(C(=O)c5ccco5)C4)nc32)cc1 (centres undefined)
NC(=O)c1c(Nc2nc3c(F)cccc3s2)sc2c1CCCC2
CC(OC(=O)C1CC(=O)N(Cc2ccccc2)C1)C(=O)Nc1ccccc1[N+](=O)[O-] (centres undefined)
COC(=O)C1CCN(C(=O)c2ccc3oc(Cc4ccc(Cl)cc4)nc3c2)CC1
CCOc1ccc(N=C2NC(=O)S/C2=C\c2ccc(O)cc2)cc1
CN(CC(=O)Nc1ccccc1C(F)(F)F)C(=O)Cc1ccccc1F
CN(/N=C/c1ccccc1)C(=S)c1ccccc1
CC1CCN(S(=O)(=O)c2ccc3c(ccn3CC(=O)O)c2)CC1
CCCc1noc2c1/C(=N\O)CCC2
O=C(Nc1ccc(F)c([N+](=O)[O-])c1)C1CCCO1 (centres undefined)
O=C1NC(c2cccc(Cl)c2)Nc2ccccc21 (centres undefined)
COC(=O)c1ccccc1NC(=O)C1CCN(S(=O)(=O)c2cc(OC)ccc2OC)CC1
CCCc1ccc(OCCNC(=O)c2ccco2)cc1
CCc1ccc(Oc2coc3cc(O)ccc3c2=O)cc1
CCc1cc2c(=O)c(-c3ccon3)c(N)oc2cc1OC
Cc1nn(C)c(C(=O)NNC(=S)NC2CCCCC2)c1Cl
COc1ccccc1OCc1nc2ccccc2s1
Cc1ccc2sc(N(CCN(C)C)C(=O)/C=C/c3cccs3)nc2c1C
Cc1ccc(S(=O)(=O)Nc2ccc3ncccc3c2)cc1
CC(=O)C12CC(C)=C(C)CC1CC1C3CCC4=CC(=O)CCC4(C)C3CCC12C (centres undefined)
O=C(NC1=NCCS1)[C@H](Cc1ccccc1)N1C(=O)c2ccccc2C1=O
CCCOc1ccc(C(=O)C(CCC(CNCC)C(=O)c2ccc(OCCC)cc2)CNCC)cc1 (centres undefined)
O=C(C1=C(O)C(=O)N(CCOCCO)C1c1ccccn1)c1cccs1 (centres undefined)
O=C(Nc1cccc(Cl)c1)Nc1nnc(-c2ccccc2)o1
Cc1ccc(C(=O)NNC(=O)C(C)Oc2ccc3ccccc3c2)o1 (centres undefined)
Cc1ccc(C(=O)NC(=S)Nc2ccccc2C)cc1
CCN(CC)S(=O)(=O)c1ccc(Cl)c(NC(=O)c2ccncc2)c1
CN(C(=O)c1c(Cl)cnn1C)C12CC3CC(CC(C3)C1)C2
CCc1[nH]nc(C(=O)N2CCCC(CNS(=O)(=O)c3cccs3)C2)c1C (centres undefined)
Cc1cccc(NC(=O)c2ccc([N+](=O)[O-])o2)c1
COC(=O)c1sccc1NS(=O)(=O)c1ccc(F)cc1F
Cc1ccc(S(=O)(=O)N(C)C)cc1NC(=O)COC(=O)/C=C/c1cccs1
COc1ccc(N(CC(=O)NCc2ccc(F)cc2)C(=O)CCC(=O)Nc2nccs2)cc1
O=C1CCCc2c1nc(-c1cccc(Cl)c1)n2O
COC(=O)c1sccc1NC(=O)COc1ccc(Cl)cc1
CN(CC(=O)Nc1ccc(Cl)cc1)C(=O)CNC(=O)c1ccc2ccccc2c1
CC(C)C(=O)Nc1ccc(C(=O)NNC(=O)c2cccs2)cc1
Cc1sc(NC(=O)C2=COCCO2)c(C#N)c1C
CCc1nccn1CCC(=O)N1CCCC(N2CCN(c3ccccc3F)CC2)C1 (centres undefined)
CC(CC(=O)Nc1ccccc1)n1ccnc1 (centres undefined)
O=c1[nH]cnc2c1c(-c1ccccc1)cn2-c1ccc(F)cc1
CC(=O)c1c(C)[nH]c(C(=O)OCC(=O)Nc2sc3c(c2C#N)CCCC3)c1C
O=C(COC(=O)c1ccccc1Br)Nc1nnc(-c2ccccc2)o1
CC1CCN(C(=O)c2ccc(S(=O)(=O)Cc3cc(F)ccc3F)c([N+](=O)[O-])c2)CC1
COc1ccc(C(=O)C2CCCN(C(=O)c3cnsn3)C2)c(C)c1 (centres undefined)
CC(C)Cc1nc(Nc2ccc(S(=O)(=O)N3CCCC3)cc2)c2nnn(Cc3ccccc3)c2n1
CCOc1ccc(Br)cc1S(=O)(=O)Nc1cccc(S(=O)(=O)N(CC)CC)c1
COc1cccc(NC(=S)NCc2ccccn2)c1
N#Cc1nc(N)nc(N(c2ccccc2)c2ccccc2)n1
CCCc1nc2sc3c(c2c(=O)n1NC(=O)CCCl)CCCC3
Cc1ccc(NC(=O)c2cc3ccccc3o2)cc1
NC(=O)Cc1ccc2c(c1)[nH]c1ccccc12
Cc1cc(=O)oc2c(C)c(OCC(=O)NCCN3CCOCC3)ccc12
CC(=O)Nc1ccc(S(=O)(=O)N2CCC(C(=O)NC3CC3)CC2)cc1
CCOc1cc(C)c(S(=O)(=O)NCc2ccccn2)cc1C
O=C(CNS(=O)(=O)c1ccc(Br)s1)NCc1ccc2c(c1)OCO2
Cc1cccc(NC(=S)NCCN(C2CCCCC2)C2CCCC2)c1
Cc1ccc(/C=N/NC(=O)CSc2ccccn2)o1
CCCCNC(=O)C1CCCNC1=O (centres undefined)
CCOC(=O)c1c(C)nn(-c2ncccc2NC(=O)CCC(=O)O)c1C
CC(C)COC(=O)C1C2C=CC3(CN(C(C)c4ccc(Br)cc4)C(=O)C13)O2 (centres undefined)
c1ccc(-c2cc3c(NCC4COc5ccccc5O4)ncnc3s2)cc1 (centres undefined)
CC1CCN(S(=O)(=O)c2ccc(NC(=O)C3CC(=O)N(c4ccccc4)C3)cc2)CC1 (centres undefined)
O=c1c2ccccc2[nH]c(=S)n1CCN1CCC(=C(c2ccc(F)cc2)c2ccc(F)cc2)CC1
Cc1cccc(C(=O)NCCCN(C)CCCNC(=O)c2cccc(C)c2)c1
COP1(=O)C[C@@H](O)[C@@H](O)[C@@H](COCc2ccccc2)O1 (some centres undefined)
CN1CCN(S(=O)(=O)c2ccc(NC(=S)NC(=O)C3CC3)cc2)CC1
CCCCNC(=O)CCn1c(=S)[nH]c2cc3c(cc2c1=O)OCO3
CCC1(C)Cc2c(sc3nc(SC)[nH]c(=O)c23)CO1 (centres undefined)
Cc1cc(C)c(C#N)c(SCC(=O)NN2CC(=O)N(c3ccccc3F)CC2=O)n1
Cc1cc(C)nc(N2CCC(C(=O)Nc3ccc4c(c3)OCCO4)CC2)n1
COc1ccc(CC(=O)n2nc(-c3cccnc3)nc2N)cc1
O=C1/C(=C\Nc2ccccc2)CCN1c1ncccn1
Cc1ccc(NC2CCCN(C(=O)CCC3(C)CC3)C2)cc1C (centres undefined)
Cc1ccc(N(CC(=O)NC2CCCCC2)C(=O)CCCC(=O)Nc2ccccn2)c(C)c1
Oc1ccc(N=Nc2nccs2)c(O)c1
[O-][n+]1c2c(nn1-c1ccc(Cl)c(Cl)c1)-c1nonc1CC2
COc1cccc2sc(Nc3nc(C)c(C(C)=O)s3)nc12
O=C(N1CCOCC1)N1CCOCC1
O=[N+]([O-])c1ccccc1S(=O)(=O)Nc1cccc2cccnc12

B-score, active:
O=C1c2ccccc2NC(c2ccc(-c3cccc(Cl)c3)o2)N1O (centres undefined) 10
Cc1[nH][nH]c(=O)c1C(c1ccc(-c2ccc(Cl)cc2)o1)c1c(C)[nH][nH]c1=O 25
COC(=O)c1sc(NC(=S)NC(=O)c2ccc(C)cc2)nc1C 18
COc1cc(Br)cc(/C=N/c2ncn[nH]2)c1O 12
C/C(=N\NC(=S)Nc1ccc(C)cc1)c1cc2ccccc2o1 28
O=C(N1CCCCC1)N1CCN(C(=O)N2CCCCC2)CC1 10
O=C(Nc1nnc(-c2ccc(Cl)cc2)o1)c1ccccc1Br 8
CC1(C)CC[C@]2(C(=O)O)CC[C@]3(C)C(=CCC4[C@@]5(C)CC[C@H](O)C(C)(C)C5[C@H](O)C[C@]43C)[C@@H]2C1 (some centres undefined) 10
Cc1cc(Nc2cc(N3CCN(C)CC3)nc(Sc3ccc(NC(=O)C4CC4)cc3)n2)n[nH]1 7
COc1ccc(-n2cc(-c3ccccc3)c3c(=S)nc[nH]c32)cc1 8
COc1ccc(C(=O)NNC(=S)NC(=O)c2ccccc2)cc1 10
COc1cccc2sc(N(CCCN(C)C)C(=O)CCS(=O)(=O)c3ccccc3)nc12 8
Oc1ccc2ccccc2c1N=Nc1nccs1 21
CCCC(=O)n1nc(-c2ccccc2)nc1N 20
CCn1c(=S)[nH]c2sc3c(c2c1=O)CCCCC3 92
CCCCn1c(=S)[nH]c2ncccc2c1=O 10
O=C(Oc1c(-c2ccco2)oc2ccccc2c1=O)c1cccnc1 15
c1ccc2c(c1)OCC(CNc1ncnc3nc[nH]c13)O2 (centres undefined) 8
O=c1c2cc(Br)ccc2nc(-c2cccc(Cl)c2)n1O 89
Cc1cccc(C(=O)NC(=S)N(C)C2CCCCC2)c1 16
Cc1cccc(NC(=S)NC(=O)c2ccc(Br)o2)c1 25
